Laboratory results taken from publication PMC9116722 (Cancer chemotherapy and pharmacology, 2022).

Assay: Adverse events
Assay type: in vivo, human
Conditions: BRCAmut
Summary of the method: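 Patients with germline BRCA-mutated cancers, or BRCA-wildtype TNBC or platinum-refractory ovarian cancer, took oral drug continuously twice daily in 28-day cycles. There were nine dose levels from 50 to 500 mg BID under 3+3 escalation, run separately per cohort after the first DLT. Toxicities were graded by CTCAE v4.0, with DLTs assessed during cycle 1.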

C[C@]1(c2nc3c(C(N)=O)cccc3[nH]2)CCCN1 [veliparib]
Anemia, Grade 3 (DL3 100/100 mg AM/PM): 0 number of patients (%)
Anemia, Grade 4 (DL3 100/100 mg AM/PM): 0 number of patients (%)
Any Grade 3/4 toxicity (DL3 100/100 mg AM/PM): 0 number of patients (%)
Any Grade 3 toxicity (DL3 100/100 mg AM/PM): 0 number of patients (%)
Any Grade 4 toxicity (DL3 100/100 mg AM/PM): 0 number of patients (%)
Appendicitis, Grade 3 (DL3 100/100 mg AM/PM): 0 number of patients (%)
Aspartate aminotransferase increased, Grade 3 (DL3 100/100 mg AM/PM): 0 number of patients (%)
Dehydration, Grade 3 (DL3 100/100 mg AM/PM): 0 number of patients (%)
Dyspnea, Grade 4 (DL3 100/100 mg AM/PM): 0 number of patients (%)
Fatigue, Grade 3 (DL3 100/100 mg AM/PM): 0 number of patients (%)
Headache, Grade 3 (DL3 100/100 mg AM/PM): 0 number of patients (%)
Hypophosphatemia, Grade 3 (DL3 100/100 mg AM/PM): 0 number of patients (%)
Lymphocyte count decreased, Grade 3 (DL3 100/100 mg AM/PM): 0 number of patients (%)
Lymphocyte count decreased, Grade 4 (DL3 100/100 mg AM/PM): 0 number of patients (%)
Nausea, Grade 3 (DL3 100/100 mg AM/PM): 0 number of patients (%)
Platelet count decreased, Grade 4 (DL3 100/100 mg AM/PM): 0 number of patients (%)
Thromboembolic event, Grade 3 (DL3 100/100 mg AM/PM): 0 number of patients (%)
Thromboembolic event, Grade 4 (DL3 100/100 mg AM/PM): 0 number of patients (%)
Urinary tract infection, Grade 3 (DL3 100/100 mg AM/PM): 0 number of patients (%)
Abdominal pain, Grade 3 (DL6 200/200 mg AM/PM): 0 number of patients (%)
Alkaline phosphatase increased, Grade 3 (DL6 200/200 mg AM/PM): 0 number of patients (%)
Anemia, Grade 3 (DL6 200/200 mg AM/PM): 0 number of patients (%)
Anemia, Grade 4 (DL6 200/200 mg AM/PM): 0 number of patients (%)
Any Grade 3/4 toxicity (DL6 200/200 mg AM/PM): 0 number of patients (%)
Any Grade 3 toxicity (DL6 200/200 mg AM/PM): 0 number of patients (%)
Any Grade 4 toxicity (DL6 200/200 mg AM/PM): 0 number of patients (%)
Appendicitis, Grade 3 (DL6 200/200 mg AM/PM): 0 number of patients (%)
Aspartate aminotransferase increased, Grade 3 (DL6 200/200 mg AM/PM): 0 number of patients (%)
Dehydration, Grade 3 (DL6 200/200 mg AM/PM): 0 number of patients (%)
Dyspnea, Grade 4 (DL6 200/200 mg AM/PM): 0 number of patients (%)
Fatigue, Grade 3 (DL6 200/200 mg AM/PM): 0 number of patients (%)
Headache, Grade 3 (DL6 200/200 mg AM/PM): 0 number of patients (%)
Hypophosphatemia, Grade 3 (DL6 200/200 mg AM/PM): 0 number of patients (%)
Lymphocyte count decreased, Grade 3 (DL6 200/200 mg AM/PM): 0 number of patients (%)
Lymphocyte count decreased, Grade 4 (DL6 200/200 mg AM/PM): 0 number of patients (%)
Nausea, Grade 3 (DL6 200/200 mg AM/PM): 0 number of patients (%)
Platelet count decreased, Grade 4 (DL6 200/200 mg AM/PM): 0 number of patients (%)
Thromboembolic event, Grade 3 (DL6 200/200 mg AM/PM): 0 number of patients (%)
Thromboembolic event, Grade 4 (DL6 200/200 mg AM/PM): 0 number of patients (%)
Urinary tract infection, Grade 3 (DL6 200/200 mg AM/PM): 0 number of patients (%)
Abdominal pain, Grade 3 (DL7 300/300 mg AM/PM): 0 number of patients (%)
Alkaline phosphatase increased, Grade 3 (DL7 300/300 mg AM/PM): 0 number of patients (%)
Anemia, Grade 3 (DL7 300/300 mg AM/PM): 0 number of patients (%)
Anemia, Grade 4 (DL7 300/300 mg AM/PM): 0 number of patients (%)
Any Grade 3/4 toxicity (DL7 300/300 mg AM/PM): 2 (33) number of patients (%)
Any Grade 3 toxicity (DL7 300/300 mg AM/PM): 2 (33) number of patients (%)
Any Grade 4 toxicity (DL7 300/300 mg AM/PM): 0 number of patients (%)
Appendicitis, Grade 3 (DL7 300/300 mg AM/PM): 1 (17) number of patients (%)
Aspartate aminotransferase increased, Grade 3 (DL7 300/300 mg AM/PM): 0 number of patients (%)
Dehydration, Grade 3 (DL7 300/300 mg AM/PM): 0 number of patients (%)
Dyspnea, Grade 4 (DL7 300/300 mg AM/PM): 0 number of patients (%)
Fatigue, Grade 3 (DL7 300/300 mg AM/PM): 0 number of patients (%)
Headache, Grade 3 (DL7 300/300 mg AM/PM): 1 (17) number of patients (%)
Hypophosphatemia, Grade 3 (DL7 300/300 mg AM/PM): 0 number of patients (%)
Lymphocyte count decreased, Grade 3 (DL7 300/300 mg AM/PM): 1 (17) number of patients (%)
Lymphocyte count decreased, Grade 4 (DL7 300/300 mg AM/PM): 0 number of patients (%)
Nausea, Grade 3 (DL7 300/300 mg AM/PM): 0 number of patients (%)
Platelet count decreased, Grade 4 (DL7 300/300 mg AM/PM): 0 number of patients (%)
Thromboembolic event, Grade 3 (DL7 300/300 mg AM/PM): 0 number of patients (%)
Thromboembolic event, Grade 4 (DL7 300/300 mg AM/PM): 0 number of patients (%)
Urinary tract infection, Grade 3 (DL7 300/300 mg AM/PM): 0 number of patients (%)
Abdominal pain, Grade 3 (DL8 400/400 mg AM/PM): 2 (6) number of patients (%)
Alkaline phosphatase increased, Grade 3 (DL8 400/400 mg AM/PM): 0 number of patients (%)
Anemia, Grade 3 (DL8 400/400 mg AM/PM): 1 (3) number of patients (%)
Anemia, Grade 4 (DL8 400/400 mg AM/PM): 0 number of patients (%)
Any Grade 3/4 toxicity (DL8 400/400 mg AM/PM): 11 (32) number of patients (%)
Any Grade 3 toxicity (DL8 400/400 mg AM/PM): 11 (32) number of patients (%)
Any Grade 4 toxicity (DL8 400/400 mg AM/PM): 1 (3) number of patients (%)
Appendicitis, Grade 3 (DL8 400/400 mg AM/PM): 0 number of patients (%)
Aspartate aminotransferase increased, Grade 3 (DL8 400/400 mg AM/PM): 0 number of patients (%)
Dehydration, Grade 3 (DL8 400/400 mg AM/PM): 1 (3) number of patients (%)
Dyspnea, Grade 4 (DL8 400/400 mg AM/PM): 0 number of patients (%)
Fatigue, Grade 3 (DL8 400/400 mg AM/PM): 1 (3) number of patients (%)
Headache, Grade 3 (DL8 400/400 mg AM/PM): 0 number of patients (%)
Hypophosphatemia, Grade 3 (DL8 400/400 mg AM/PM): 1 (3) number of patients (%)
Lymphocyte count decreased, Grade 3 (DL8 400/400 mg AM/PM): 7 (21) number of patients (%)
Lymphocyte count decreased, Grade 4 (DL8 400/400 mg AM/PM): 1 (3) number of patients (%)
Nausea, Grade 3 (DL8 400/400 mg AM/PM): 2 (6) number of patients (%)
Platelet count decreased, Grade 4 (DL8 400/400 mg AM/PM): 0 number of patients (%)
Thromboembolic event, Grade 3 (DL8 400/400 mg AM/PM): 2 (6) number of patients (%)
Thromboembolic event, Grade 4 (DL8 400/400 mg AM/PM): 0 number of patients (%)
Urinary tract infection, Grade 3 (DL8 400/400 mg AM/PM): 1 (3) number of patients (%)
Abdominal pain, Grade 3 (DL9 500/500 mg AM/PM): 0 number of patients (%)
Alkaline phosphatase increased, Grade 3 (DL9 500/500 mg AM/PM): 0 number of patients (%)
Anemia, Grade 3 (DL9 500/500 mg AM/PM): 0 number of patients (%)
Anemia, Grade 4 (DL9 500/500 mg AM/PM): 1 (14) number of patients (%)
Any Grade 3/4 toxicity (DL9 500/500 mg AM/PM): 2 (29) number of patients (%)
